Sampled rows, rich in hits. Any-hit rate of the full collection: about 4.4%.
SENP1 FRET inh: blocks the human SENP1 SUMO protease catalytic domain; Q9P0U3; recombinant SENP1 catalytic domain, CyPet-SUMO1-YPet FRET cleavage; inhibition, % at 10 µM; hit rate 0.21% among 360,000;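 active means inhibition at least 30% at 10 µM, raw YFP signal under a set limit, fluorescence ratio 0.5 to 1.5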
Target sequence (Q9P0U3 419-644 limits assumed): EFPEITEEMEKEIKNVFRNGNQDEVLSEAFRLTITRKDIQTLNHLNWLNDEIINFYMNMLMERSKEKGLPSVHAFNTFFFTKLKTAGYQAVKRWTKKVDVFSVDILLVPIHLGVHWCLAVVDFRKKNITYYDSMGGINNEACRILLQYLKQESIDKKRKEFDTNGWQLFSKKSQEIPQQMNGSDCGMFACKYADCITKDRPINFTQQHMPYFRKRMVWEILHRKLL
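system = hSENP1 catalytic domain, recombinant | reagent = SFCypet-SUMO1-SFYpet substrate at 25 nM | doses = one dose per compound, 10 µM, 0.5% DMSO | incubation = enzyme reaction for 50 min at room temperature, dark | measured by = FRET, CFP and YFP emission | controls = no-enzyme low, enzyme-DMSO high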
MPTP block: blocks calcium-induced mitochondrial swelling; inhibition, % at 10 µM; hit rate 1.4% among 360,000; isolated mouse mitochondria, Ca2+ swelling absorbance, 30 min;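 active means inhibition of 50% or more, scaled per plate between neutral and stimulator controls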
GRIN3A LBD mod: modulators (binders) of human NR3A ligand-binding domain; AID 1259313; hit rate 2.5% among 340,000; Tm shift relative to glycine control, % at 25 µM; NR3A LBD differential scanning fluorimetry, Tm shift; 0% = protein alone, 100% = glycine-bound protein;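 active means melting temperature shift of at least 10% of the positive control shift, at one fixed dose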
EBI2 antag: EBI2 (human) antagonism; EBI2 beta-arrestin recruitment, luminescence, 7a,25-OHC stimulated; AID 651636; hit rate 0.81% among 360,000; P32249; inhibition, % at 5 µM; in the data active means inhibition above about 38%;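 further: enzyme fragment complementation signal reports receptor beta-arrestin coupling in cells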
Target sequence (P32249 whole entry, looked up, the tested form may be a part): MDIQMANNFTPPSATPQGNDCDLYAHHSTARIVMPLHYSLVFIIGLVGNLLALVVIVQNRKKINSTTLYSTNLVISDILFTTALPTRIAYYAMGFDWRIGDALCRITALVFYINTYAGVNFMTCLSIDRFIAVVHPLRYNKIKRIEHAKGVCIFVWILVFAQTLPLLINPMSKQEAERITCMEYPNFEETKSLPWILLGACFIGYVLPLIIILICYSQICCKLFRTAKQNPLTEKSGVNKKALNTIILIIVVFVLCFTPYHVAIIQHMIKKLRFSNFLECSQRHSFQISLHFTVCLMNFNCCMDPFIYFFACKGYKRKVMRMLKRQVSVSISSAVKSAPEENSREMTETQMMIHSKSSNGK
Rh123 counter: mitochondrial membrane potential, counter-screen; shares compounds with MPTP block; isolated mitochondria, Rhodamine 123 fluorescence; inhibition, % at 10 µM; hit rate 78% among 5,000; in the data active means inhibition above about 22%
MPTP abs DR: MPTP inhibition, dose response swelling confirmation. shares compounds with MPTP block. isolated mitochondria swelling, absorbance. IC50, µM. hit rate 58% among 780. AID 651561; in the data active means IC50 below about 20 µM
MPTP counter DR: MPTP inhibitor counter-screen activity, dose response. IC50, µM. AID 651564. isolated mitochondria counterscreen, fluorescence read-out. shares compounds with MPTP block. hit rate 49% among 780; in the data active means IC50 below about 80 µM
Each line names hits and unclear results; the compound was inactive in the other large screens (follow-up assays come after a bar, where shown).

S=C(NCC1CCCO1)Nc1ccc(Cl)c(Cl)c1 (centres undefined)	MPTP block 60.2 | Rh123 counter 87.2
COc1ccccc1-n1c(SCC(=O)NC2CC2)nc2ccccc2c1=O	none
CC(C)(C)C(=O)Cn1c(=N)n(Cc2ccccc2Cl)c2ccccc21	MPTP block 56 | Rh123 counter inactive | MPTP abs DR 11 | MPTP counter DR 55
CC(C)Nc1ccc(Nc2ccnc3cc4ccccc4cc23)cc1	MPTP block 68 | Rh123 counter 70
COC(=O)c1ccc(CN2C(=O)NC(Cc3c[nH]c4ccccc34)C2=O)cc1 (centres undefined)	MPTP block 82 | Rh123 counter inactive | MPTP abs DR inactive | MPTP counter DR 25
CC(=C/c1ccccc1)/C=N/NC(=O)CSc1nc(C)cc(C)n1	MPTP block 62 | Rh123 counter 33
CN1CCN(C2=Cc3ccccc3Sc3cc(F)ccc32)CC1	MPTP block 98 | Rh123 counter inactive
C[C@H]1CN([C@@H](C)CO)C(=O)c2cc(NS(=O)(=O)c3ccc(Cl)cc3)ccc2O[C@@H]1CN(C)CC1CCCCC1	none
S=C(NCc1ccccc1)Nc1ccc(Cl)cc1	MPTP block 72.2 | Rh123 counter 81.0
COc1ccc(CCC(C)N2CCOCC2)cc1 (centres undefined)	none
COc1ccc(CC(=O)O/N=C(\N)Cc2cccc3ccccc23)cc1OC	none
CC(C)Cc1ccc(C(C)C(=O)Nc2ccccc2O)cc1 (centres undefined)	MPTP block 90 | Rh123 counter 95
CCCCCn1c(N)c(-c2nc3ccccc3o2)c2c([N+](=O)[O-])nn(CC)c(=O)c21	none
N#Cc1ccccc1-c1ccccc1C(=O)N1CCCCC1	none
CC(=O)c1cccc(NC(=S)NCCCCc2ccccc2)c1	MPTP block 68 | Rh123 counter 81
O=C(Nc1ccccc1)c1nnn(Cc2ccccc2)c1NC(=O)C(F)(F)F	MPTP block 89 | Rh123 counter 84
Cc1cc(OCC(=O)Nc2cccc(S(=O)(=O)NC3=NCCCCC3)c2)ccc1Cl	MPTP block 87 | Rh123 counter 86
COc1ccc(C(=O)N2CCN(c3ccc([N+](=O)[O-])c(NCCc4ccc(OC)c(OC)c4)c3)CC2)cc1	MPTP block 85 | Rh123 counter inactive | MPTP abs DR 6 | MPTP counter DR <2.5
Cc1ccc2nc(Cl)c(/C=N/NC(=O)c3ccccc3O)cc2c1	MPTP block 64.8, GRIN3A LBD mod 20.3 | Rh123 counter 75.8
COc1cc(O)c(C(CC(=O)N2CCCC(C)C2)c2cc(OC)c(OC)c(OC)c2)c(OC)c1 (centres undefined)	none
Cc1cccc(C(=O)OC(C)C(=O)Nc2ccc(S(=O)(=O)Nc3ncccn3)cc2)c1C (centres undefined)	none
O=C(CCNS(=O)(=O)c1ccccc1)N1CCN(c2ccccc2)CC1	none
O=C1C(=O)N(CC2CCCO2)C(c2ccco2)/C1=C(/O)c1ccc(F)cc1 (centres undefined)	none
O=C(CSc1ccc(F)cc1)Nc1ccc(Br)cc1	MPTP block 58 | Rh123 counter 67
Cc1ccc([C@H]2C[C@@H](O)[C@H](n3cc(C4CC4)nn3)CN2C(=O)C2CCCCC2)cc1	none (no result: GRIN3A LBD mod)
CC(=O)c1ccc(NC(=O)Nc2ccc3c(c2)N(C)C(=O)CS3)cc1	MPTP block 96.3, GRIN3A LBD mod 19.2 | Rh123 counter 77.3
COc1cc(/C=N/NS(=O)(=O)c2ccc(C)cc2)ccc1OCc1cccc(C(=O)O)c1	none
C#CCOCCOCCOCCNc1nc(N2CCN(C(=O)[C@H](CCCN=C(N)N)n3cc(C(N)[C@@H](C)CC)nn3)CC2)nc(N2CCN(C(=O)[C@H](CCC(=O)O)n3cc([C@@H](N)CCCCN)nn3)CC2)n1 (some centres undefined)	none
O=C(Nc1ccc(OC(F)(F)F)cc1)Oc1ccccc1N1CCCCC1	MPTP block 82.5, GRIN3A LBD mod 13.1 | Rh123 counter 88.8
O=C(CSc1nncs1)NCCCc1ccccc1	none
CCOC(=O)c1c(C)[nH]c(C(=O)Cn2c(=O)oc3ccccc32)c1C	none
O=C(/C=C/c1cccs1)Nc1ccc([N+](=O)[O-])cc1	MPTP block 81, GRIN3A LBD mod 26 | Rh123 counter 74
N#C/C(=C(/O)COC(=O)c1ccc(C#N)cc1)c1nc2ccccc2s1	MPTP block 79 | Rh123 counter 88
CCOC(=O)Cc1nnc2c(Nc3ccc(Cl)cc3)nc3nonc3n12	MPTP block 94 | Rh123 counter 87
O=C(Nc1ccc([N+](=O)[O-])cc1)NN1CCCCCC1	MPTP block 102 | Rh123 counter 87
CC(CCc1ccccc1)NC(=O)CNC(=O)COc1ccccc1 (centres undefined)	none
CC(C)(C)c1ccc(S(=O)(=O)N2CCC(c3nc4ccc(Cl)cc4[nH]3)CC2)cc1	MPTP block 94 | Rh123 counter 90
Cc1nn(Cc2ccccc2)c(Cl)c1/C=C1\NC(=S)NC1=O	none
O=C(/C=C/c1ccccc1)NC(N1CCOCC1)C(Cl)(Cl)Cl (centres undefined)	none
FC(F)(F)c1nnc2c(Sc3ccccc3)nc3ccc(Cl)cc3n12	none
S=C(NCc1ccccc1)NCc1cccc(CNC(=S)NCc2ccccc2)c1	MPTP block 83.6, GRIN3A LBD mod 19.9 | Rh123 counter 77.8
COc1cc(CCc2ccccc2)c(C(=O)O)c(O)c1CC=C(C)C	MPTP block 93.3 | Rh123 counter 68.9
OCCN1CCN(CC/C=C2/c3ccccc3Sc3ccc(C(F)(F)F)cc32)CC1	MPTP block 90.7 | Rh123 counter inactive
O=C(CSc1nc2ccccc2n1Cc1ccccc1Cl)N/N=C/c1ccccc1C(=O)O	none
Cc1ccc(OC(C)C(=O)N=Nc2c(O)[nH]c3ccc([N+](=O)[O-])cc23)cc1 (centres undefined)	MPTP block 73 | Rh123 counter 68
Cc1ccc(OCC(=O)Nc2cccc(S(=O)(=O)NC3=NCCCCC3)c2)cc1C	none
O=C(NCCc1ccccc1)c1nccc2ccccc12	none
O=C(C[n+]1ccccc1)N/N=C/c1ccc(C(=O)O)cc1	none
Cn1cc(Cl)c(C(=O)NC(=S)Nc2sc3c(c2C#N)CCCCC3)n1	MPTP block 83 | Rh123 counter 21
COc1ccc(S(=O)(=O)Nc2ccccc2-c2nnn(CC(=O)Nc3ccccc3OC)n2)cc1	none
CC(C)CC(C(=O)Nc1oc(-c2ccccc2)c(-c2ccccc2)c1C#N)N1C(=O)c2ccccc2C1=O (centres undefined)	MPTP block 74.4 | Rh123 counter 68.9
CCCC[C@@H]1C=C(C(=O)O)[C@H](c2ccc3c(c2)OCO3)N1S(=O)(=O)c1ccc(C)cc1	none
CC(Cc1ccccc1)N1CCCC1=O (centres undefined)	none
CC(C)(C)c1ccc(OCc2ccc(C(=O)N/N=C3\CC4CC=CC34)cc2)cc1 (centres undefined)	MPTP block 55 | Rh123 counter inactive | MPTP abs DR inactive | MPTP counter DR 25
O=C(NCCCCc1ccccc1)Nc1cccc(F)c1	MPTP block 56 | Rh123 counter 96
CCC(=O)Nc1ccc(NC(=O)c2ccccc2)nc1	none
CCNC(=O)C1(C)CCN(C(=O)C(c2ccccc2)c2ccccc2)C1 (centres undefined)	none (no result: GRIN3A LBD mod)
Cc1ccc(NS(=O)(=O)c2cc([N+](=O)[O-])ccc2NNC(=S)Nc2cc(C)ccc2C)c(C)c1	SENP1 FRET inh 62, MPTP block 110, GRIN3A LBD mod 20 | Rh123 counter 67
Cc1cc2c(cc1C)CSC(c1ccccc1OC(=O)C(C)(C)C)SC2	none
OCCN1CCN(CCCN2c3ccccc3Sc3ccc(C(F)(F)F)cc32)CC1	MPTP block 86.0 | Rh123 counter inactive

High-throughput results from PubChem.
